A selection: hits, their analogues and other compounds. The true share with any hit is near 1.6%.
MsrA inh – inhibits bovine methionine sulfoxide reductase A; purified bovine MsrA, absorbance read-out; inhibition, % at 15.5 µM; 0.75% of 360,000 active; AID 651718;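 further: 0% = vehicle wells with enzyme and 100% = reference inhibitor wells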
p-CIP stab down – compounds decreasing mouse p/CIP protein stability; F442A p/CIP-EGFP cells, EGFP fluorescence, 16 h; 0.01% of 290,000 active; AID 1984; Q05BA5; decrease of EGFP signal, % at 10 µM;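 active means EGFP signal decrease of at least 30% at 10 µM or well 3 SD below plate mean, unless failing retest; inactive means the rest, including hits failing retest or dose response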
Target sequence (Q05BA5 1-1403): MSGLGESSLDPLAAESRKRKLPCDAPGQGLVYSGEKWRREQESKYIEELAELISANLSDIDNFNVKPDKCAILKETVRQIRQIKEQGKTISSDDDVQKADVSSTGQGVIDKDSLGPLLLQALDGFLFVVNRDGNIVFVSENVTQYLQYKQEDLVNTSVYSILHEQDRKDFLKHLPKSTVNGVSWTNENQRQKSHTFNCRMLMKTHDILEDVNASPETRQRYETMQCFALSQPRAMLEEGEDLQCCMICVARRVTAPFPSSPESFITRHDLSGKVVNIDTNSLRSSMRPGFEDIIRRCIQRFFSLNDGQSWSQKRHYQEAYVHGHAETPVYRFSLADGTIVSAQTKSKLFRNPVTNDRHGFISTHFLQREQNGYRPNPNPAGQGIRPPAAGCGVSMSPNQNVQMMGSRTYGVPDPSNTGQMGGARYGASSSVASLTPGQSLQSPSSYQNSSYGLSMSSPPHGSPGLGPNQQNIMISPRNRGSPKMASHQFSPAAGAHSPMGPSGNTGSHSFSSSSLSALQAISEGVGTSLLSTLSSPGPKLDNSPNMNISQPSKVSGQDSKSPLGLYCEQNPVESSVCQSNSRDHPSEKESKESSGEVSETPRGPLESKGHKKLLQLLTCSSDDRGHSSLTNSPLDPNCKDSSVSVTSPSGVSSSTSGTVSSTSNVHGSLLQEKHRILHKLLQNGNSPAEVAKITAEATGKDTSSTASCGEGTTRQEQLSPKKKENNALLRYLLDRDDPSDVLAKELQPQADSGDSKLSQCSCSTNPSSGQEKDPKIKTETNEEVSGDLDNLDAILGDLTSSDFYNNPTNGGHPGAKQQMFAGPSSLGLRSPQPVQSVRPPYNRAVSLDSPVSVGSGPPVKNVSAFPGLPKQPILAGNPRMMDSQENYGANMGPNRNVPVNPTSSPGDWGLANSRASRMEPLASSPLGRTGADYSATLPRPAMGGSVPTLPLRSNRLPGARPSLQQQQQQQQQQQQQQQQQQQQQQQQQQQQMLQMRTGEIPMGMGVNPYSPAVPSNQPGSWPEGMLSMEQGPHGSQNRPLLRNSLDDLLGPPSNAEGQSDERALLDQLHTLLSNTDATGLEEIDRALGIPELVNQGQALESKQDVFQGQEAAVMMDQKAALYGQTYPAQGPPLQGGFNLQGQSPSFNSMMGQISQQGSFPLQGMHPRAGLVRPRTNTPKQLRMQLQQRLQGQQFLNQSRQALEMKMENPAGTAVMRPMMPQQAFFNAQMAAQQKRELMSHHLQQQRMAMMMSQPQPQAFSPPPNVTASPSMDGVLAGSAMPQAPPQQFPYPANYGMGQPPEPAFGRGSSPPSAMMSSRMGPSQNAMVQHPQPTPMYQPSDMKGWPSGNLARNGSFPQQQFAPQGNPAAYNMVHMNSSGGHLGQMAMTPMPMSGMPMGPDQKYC
MT1-MMP act inh – MT1-MMP (human) activation inhibition; GFP/RFP ratio change, % at 20 µM; 0.061% of 360,000 active; HT1080 RFP-PRO-GFP cells, GFP/RFP ratio fluorescence, overnight; percent of plate control window, DMSO zero;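 active means GFP/RFP ratio change of at least 30% with cell ATP level not reduced by more than half and red fluorescence within 50% of control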
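Material: RFP-PRO-GFP reporter HT1080 cells. Dosing: single-point 20 µM compound, 1% DMSO. Controls: DMSO and RFP-L50D-GFP cell wells. Timing: cells overnight before dosing, compound overnight, 37 °C, 5% CO2. Measure: GFP/RFP fluorescence ratio.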
SKN-1 inh – blocks SKN-1 activity in C. elegans; C. elegans VP596 Pgst-4::GFP/RFP ratio, acrylamide-induced, 24 h; inhibition, % at 21.8 µM; 0.49% of 360,000 active; AID 624304;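 active means interference check ratio from 0.5 to 1.5 plus GFP to RFP signal ratio inhibition reaching or exceeding a fixed threshold, cut at about 30% in these data, passing the limit was not always enough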
MsrA act – activators of bovine methionine sulfoxide reductase A | purified bovine MsrA, absorbance read-out | activation, % at 10.6 µM | 0.3% of 360,000 active; in the data active means activation above about 7.5%;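 further: 0% = vehicle and 100% = reference activator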
MsrA inh confirm – bovine MsrA inhibition, confirmed. shares compounds with MsrA inh. purified bovine MsrA, absorbance read-out. inhibition, % at 15.5 µM. 41% of 2,300 active. AID 651822;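 further: coupled to thioredoxin reductase with NADPH and selenocystamine and DMSO as substrate; 0% = vehicle only and 100% = full effect of reference inhibitor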
An asterisk follows results filed as active. Unless noted, no stated cut-off is given here; in the data, active means inhibition above about 4.5%; inactive means the rest.

`Cc1ccc(S(=O)(=O)Nc2ccc3c(c2)C(=O)c2ccccc2-3)cc1` gave MsrA inh 0, MT1-MMP act inh 2, SKN-1 inh -2 and MsrA act -3.
`CCc1ccc(S(=O)(=O)/N=C2\C=C(NS(=O)(=O)c3ccccc3)C(=O)c3ccccc32)cc1` gave MsrA inh 1, p-CIP stab down -10, MT1-MMP act inh 5, SKN-1 inh -8 and MsrA act -12.
`COc1ccc(N/C=C2\CCOC2=O)cc1` gave MsrA inh 5.4*, p-CIP stab down 1, MT1-MMP act inh 1, SKN-1 inh -39, MsrA act -14 and MsrA inh confirm 4.
For O=C(N[C@H](C(=O)N1CCC[C@H]1C(=O)NCCc1ccccc1Cl)c1ccccc1)C1CCCC1 the results were MsrA inh 2.
For CC1(CC(=O)N/N=C/c2ccc(-c3ccc(Cl)cc3)o2)OCCO1 the results were MsrA inh 7.7*, p-CIP stab down 0, MT1-MMP act inh -1, SKN-1 inh 12, MsrA act -10 and MsrA inh confirm 4.8*.
`Cc1ccccc1Nc1c(N)c(=O)oc2ccccc12` gave MsrA inh 6.1*, p-CIP stab down -6, MT1-MMP act inh 3, SKN-1 inh -17, MsrA act 2 and MsrA inh confirm 7.8*.
Nc1ncnc(N)c1NC(=O)c1ccccc1 was read as MsrA inh 0.
O=C(OCC(=O)N1CCN(C(=O)c2ccco2)CC1)c1ccccc1NCCO was read as MsrA inh 4.7*, MT1-MMP act inh 1, SKN-1 inh 9, MsrA act -2 and MsrA inh confirm 1.
C=CCSc1nnc(-c2cccnc2)o1 was read as MsrA inh -1, p-CIP stab down -13, MT1-MMP act inh 23, SKN-1 inh 5 and MsrA act -5.
For O=C(O)CCSc1ccc([N+](=O)[O-])cc1[N+](=O)[O-] the results were MsrA inh 5.4*, p-CIP stab down -5, MT1-MMP act inh 2, SKN-1 inh 0, MsrA act -12 and MsrA inh confirm 3.
CCN(CC)c1ccc(/C=N/NC(=O)CCC(=O)NCc2ccccc2)c(O)c1 was read as MsrA inh 4.7*, p-CIP stab down -2, MT1-MMP act inh -7, SKN-1 inh 6, MsrA act -17 and MsrA inh confirm 4.8*.
`COc1cc(/C=C2/C(=O)N(c3ccc([N+](=O)[O-])cc3)N=C2N2CCOCC2)ccc1O` gave MsrA inh 4.7*, p-CIP stab down -16, MT1-MMP act inh 5, SKN-1 inh -4, MsrA act -3 and MsrA inh confirm 4.6*.
CN1c2ccccc2C(O)=C(C(=O)Nc2ccccc2)S1(=O)=O was read as MsrA inh 2, p-CIP stab down -7, MT1-MMP act inh -2, SKN-1 inh -4 and MsrA act -3.
For O=C(Nc1nc2cc3c(cc2s1)OCO3)C1=COCCO1 the results were MsrA inh 5.2*, p-CIP stab down -4, MT1-MMP act inh 2, SKN-1 inh 9, MsrA act -5 and MsrA inh confirm 2.
Screening CC1(C)CC(N2CCCC2)=CC(=[N+]2CCCC2)C1 returned MsrA inh 5.9*, p-CIP stab down -3, MT1-MMP act inh -9, SKN-1 inh 4, MsrA act -10 and MsrA inh confirm 2.
Screening O=C(NCc1ccccc1)[C@H]1CCCN1C(=O)[C@H]1CCCN1C(=O)c1ccc(F)cc1F returned MsrA inh 0.
Screening COc1cc2c(cc1[N+](=O)[O-])-c1ccccc1C2 returned MsrA inh 1, MT1-MMP act inh 0, SKN-1 inh 9 and MsrA act -3.
`CCOC(=O)c1cc2c(=O)n3ccccc3nc2n(CCCOC)c1=NC(=O)C(C)(C)C` gave MsrA inh -1, p-CIP stab down -22, MT1-MMP act inh 10, SKN-1 inh 20 and MsrA act -1.
`CC1Cc2ccccc2N1C(=O)COC(=O)c1cc(Br)ccc1O` (stereo not drawn) gave MsrA inh -1, MT1-MMP act inh 9, SKN-1 inh 3 and MsrA act -4.
For COc1ccc(/C=N/Nc2ncnc(Cl)c2N)cc1OC the results were MsrA inh 3, p-CIP stab down 4, MT1-MMP act inh 4, SKN-1 inh -2 and MsrA act -2.
Screening Nc1ncnc2c1ncn2[C@@H]1O[C@H](C(=O)N[C@@H](CCc2ccccc2)C(=O)N2CCN(CC(=O)N3CCCC3)CC2)[C@@H](O)[C@H]1O returned MsrA inh 1.
`CCOC(=O)c1cc2c(ccc3ccccc32)oc1=O` gave MsrA inh 20*, p-CIP stab down 2, MT1-MMP act inh 5, SKN-1 inh 7, MsrA act -3 and MsrA inh confirm 13*.
`O=C(Nc1cccc(C(=O)O)c1)/C(=C\c1ccc2c(c1)OCO2)NC(=O)c1ccccc1` gave MsrA inh 5.5*, p-CIP stab down 8, MT1-MMP act inh 9, SKN-1 inh 14, MsrA act -6 and MsrA inh confirm 3.
N#C/C(C(=O)N1CCCCC1)=C1\Nc2ccccc2S1 was read as MsrA inh 8.2*, p-CIP stab down 2, MT1-MMP act inh 2, SKN-1 inh 1, MsrA act -8 and MsrA inh confirm 5.0*.
Screening Cn1cc(-c2ccccc2C(=O)O)c(=O)c2cc(Cl)ccc21 returned MsrA inh 4.9*, p-CIP stab down 0, MT1-MMP act inh -3, SKN-1 inh 5, MsrA act -3 and MsrA inh confirm 2.
Screening CC(C)CCNc1nc(N)c([N+](=O)[O-])c(NCCO)n1 returned MsrA inh 4.9*, p-CIP stab down -9, MT1-MMP act inh 5, SKN-1 inh -5, MsrA act -11 and MsrA inh confirm 5.1*.
Screening C[C@@H]1CCCCO[C@@H](CN(C)Cc2ccc(C(=O)O)cc2)[C@@H](C)CN([C@H](C)CO)C(=O)c2cc(NS(C)(=O)=O)ccc2O1 returned MsrA inh 3.
For COc1ccc(-c2nc3ncccc3o2)cc1NC(=O)c1cccs1 the results were MsrA inh 4, p-CIP stab down -8, MT1-MMP act inh -2, SKN-1 inh 15 and MsrA act -3.
`Cc1ccc2c(c1)C(O)(CC(=O)/C=C/C=C/c1ccccc1)C(=O)N2` (stereo not drawn) gave MsrA inh 6.3*, p-CIP stab down -8, MT1-MMP act inh 1, SKN-1 inh 3, MsrA act -7 and MsrA inh confirm 4.
`COC(=O)C1=C(C)N(Cc2cccc(C(F)(F)F)c2)C(=NCc2ccc(OC)cc2)NC1c1ccc(F)cc1` (stereo not drawn) gave MsrA inh -2.
Screening CN(Cc1ccccc1)C(=O)c1cccc(NC(=O)Cc2ccc(NC(=O)C3CCCN(S(=O)(=O)c4cccc([N+](=O)[O-])c4)C3)cc2)c1 (stereo not drawn) returned MsrA inh 1.
COC(=O)/C(=C1/Oc2cc3c(cc2S1)OCO3)C(F)(F)F was read as MsrA inh 6.6*, p-CIP stab down 1, MT1-MMP act inh -1, SKN-1 inh 8, MsrA act 0 and MsrA inh confirm 7.0*.

Screening results as filed in PubChem.
